Values after ≈ are worked out from the molar mass of the structure shown. Active and inactive are the calls of the source. The calls are words filed in the database; no cut-off is given here.
Key:
Staphylococcus aureus [1] = assay: Antibiotic activity against Staphylococcus aureus assessed as growth inhibition after 2 days by optical microscopy; format: functional; settings: 48 h
Escherichia coli = assay: Antibiotic activity against Escherichia coli DH5alpha assessed as growth inhibition after 2 days by optical microscopy; format: functional; settings: DH5[alpha], 48 h
Vero = assay: (§1) Cytotoxicity against african green monkey Vero cells assessed as reduction in cell viability after 24 hrs by MTT assay; format: cell-based; settings: chlorocebus sabaeus, vero, 24 h
Method in brief: (§2)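 Vero or MRC-5 cells kept in DMEM with 10% heat-inactivated calf serum, 37 °C, 5% CO₂; compound-treated cells given MTT for 3 h at 37 °C, then DMSO 10 min, absorbance at 570 nm; cytotoxicity % = 100 − (sample OD/untreated OD) × 100; TD50/TD90 = dose cutting viability 50% or 90%.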

[2] = as §1; format: cell-based; settings: chlorocebus sabaeus, Vero cells; read-out: TD50; method in brief: as §2
MRC5 = assay: (§3) Cytotoxicity against human MRC5 cells assessed as reduction in cell viability after 24 hrs by MTT assay; format: cell-based; settings: mrc5, 24 h; method in brief: as §2
[3] = as §3; format: cell-based; settings: MRC5 cells, read-out: TD50; method in brief: as §2
[4] = Therapeutic index, ratio of TD90 for human MRC5 cells to MBC for Staphylococcus aureus; format: cell-based; settings: read-out: TI
Method in brief: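 Therapeutic index calculated as MRC-5 TD90 (MTT assay) divided by MBC measured after washout regrowth test.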

Staphylococcus aureus [5] = assay: Antibiotic activity against Staphylococcus aureus assessed as growth inhibition after compound washout by optical microscopy; format: functional
Staphylococcus aureus [6] = assay: Antibiotic activity against Staphylococcus aureus assessed as ballooning of cocci at 1 to 4 times MIC concentration by phase-contrast microscopy; format: functional, organism-based

| SMILES | MIC (Staphylococcus aureus [1]) [µg/mL] | MIC (Escherichia coli) [µg/mL] | TD90 (Vero) [µg/mL] | CC50 at 24 h [2] [µg/mL] | TD90 (MRC5) [µg/mL] | CC50 at 24 h [3] [µg/mL] | selectivity ratio [4] | MBC (Staphylococcus aureus [5]) [µg/mL] | Activity (Staphylococcus aureus [6]) |
| --- | --- | --- | --- | --- | --- | --- | --- | --- | --- |
| CCCCCCCCCOc1ccc(F)c(C#N)c1F | > 100 | > 100 | – | – | – | – | – | – | – |
| CCCCCCCCCOc1ccc(F)c(C(N)=O)c1F | 0.1 (≈ 0.334 µM) | > 100 | > 200 | 90 (≈ 301 µM) | > 200 | 100 (≈ 334 µM) | > 800 | 0.25 (≈ 0.835 µM) | – |
| NC(=O)c1c(F)ccc(OCC2COc3ccccc3O2)c1F (racemic) | 5 (≈ 15.6 µM) | > 100 | – | – | – | – | – | 80 (≈ 249 µM) | – |
| CCCCCCCCCOc1ccc(F)c(C(=O)NCCO)c1F | > 100 | > 100 | – | – | – | – | – | – | – |
| NC(=O)c1c(F)ccc(OCC2COc3ccc(Cl)cc3O2)c1F (racemic) | 0.5 (≈ 1.41 µM) | > 100 | > 800 | 450 (≈ 1270 µM) | > 800 | 500 (≈ 1410 µM) | > 1600 | 0.5 (≈ 1.41 µM) | Active |
| CCCCCCCCCOc1ccc(F)c(C(=O)NCCNC(=O)c2c(F)ccc(OCCCCCCCCC)c2F)c1F | > 100 | > 100 | – | – | – | – | – | – | – |
| NC(=O)c1c(F)ccc(OCCCCOCC(O)CO)c1F (stereo not given) | > 100 | > 100 | – | – | – | – | – | – | – |
| NC(=O)c1c(F)ccc(OC[C@@H]2COc3ccc(Cl)cc3O2)c1F | 0.25 (≈ 0.703 µM) | > 100 | > 200 | > 200 | > 800 | 600 (≈ 1690 µM) | > 1600 | 0.5 (≈ 1.41 µM) | – |
| NCCNC(=O)c1c(F)ccc(OCC2COc3ccccc3O2)c1F (stereo not given) | 20 (≈ 54.9 µM) | > 100 | – | – | – | – | – | 40 (≈ 110 µM) | – |
| CCCCCCCCCOc1ccc(F)c(C(=O)NCCN)c1F | 10 (≈ 29.2 µM) | 20 (≈ 58.4 µM) | 120 | 60 (≈ 175 µM) | 80 | 35 (≈ 102 µM) | – | – | – |
| CCCCCCCCCOc1ccc(F)c(C2=NCCO2)c1F | > 100 | > 100 | – | – | – | – | – | – | – |
| NCC(O)COCCCCOc1ccc(F)c(C(N)=O)c1F (racemic) | > 100 | > 100 | – | – | – | – | – | – | – |
| NC(=O)c1c(F)ccc(OC[C@H]2COc3ccc(Cl)cc3O2)c1F | 1 (≈ 2.81 µM) | > 100 | > 200 | > 200 | > 800 | 400 (≈ 1120 µM) | > 320 | 2.5 (≈ 7.03 µM) | – |
| NC(=O)c1c(F)ccc(OCC2COc3cc(Cl)ccc3O2)c1F (racemic) | 1 (≈ 2.81 µM) | > 100 | 800 | 550 (≈ 1550 µM) | 800 | 650 (≈ 1830 µM) | 320 | 2.5 (≈ 7.03 µM) | – |

Reference: ChEMBL document CHEMBL3352283, “Benzodioxane-benzamides as new bacterial cell division inhibitors” (Eur J Med Chem, 2015)
